For 75 variants, yeast fitness results are on record in the RNAGym collection of RNA variant scans (doi:10.1126/science.aae0568).

The labels stand for the following.
B1: tRNA (parent)
chain: GUUCCGUUGGCGUAAUGGUAACGCGUCUCCCUCCUAAGGAGAAGACUGCGGGUUCGAGUCCCGUACGGAACG

This sample holds only a part of the variants without activity.

The variants in this data set derive from B1. As to the kind of experiment: yeast fitness relative to wild type (ratio to wild type); higher = fitter; tRNA-Arg(CCU), competitive growth, 37 C, YPD. An outline of the steps: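 The tRNA-Arg(CCU) gene variants were made by chemical synthesis with a 3% per-site mutation rate at 69 sites and inserted at the native genomic locus of Saccharomyces cerevisiae. After pooling, the strains were competed in YPD at 37°C for 24 hours in six parallel replicates. Gene amplicons from the start population and each end population were read by 100-nucleotide paired-end sequencing, and Darwinian fitness relative to wild type was taken from genotype frequency changes. Genotypes needed ≥ 100 starting reads, and estimates < 0.5 were set to 0.5.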
For the variant GUUCCGUUGGCGUAAUGGUAACGCGUCUCCCUCCUAAGGAGAAGACUGCCGGUUCGAGUACCGUACGGAACG, the yeast fitness is at most 0.5.
The result for GUUCCGUUGGCGUAAUGGUAACGCGUCUCCCUCCUAAGGAGAAGACUGCAGGUUCCAGUCCCAUACGGAACG reads 0.561; that for GUUCCGUUGGCGUAAUGGUAACGCGUCUCCCUCCUAAGGAGAAGACUGCAGGUACGAGUCCCGUACGGAACG, 0.705; that for GUUCCGUUGGCGUAAUGGUAACGCGUCUCCCUCCUAAGGAGAAGACUGCCGGUUCGUGUCACGUACGGAACG, at most 0.5.
Regarding GUUCCGUUGGCGUAAUGGUAACGCGUCUCCCUCCUAAGGAGAAGACUGCCGGUUCGACUCCCGUACGGAACG, the yeast fitness was found to be 0.722.
In the case of GUUCCGUUGGCGUAAUGGUAACGCGUCUCCCUCCUAAGGAGAAGACUGCUGGUUCGAGUCCCGUACGGUACG, the yeast fitness is 1.02.
The result for GUUCCGUUGGCGUAAUGGUAACGCGUCUCCCUCCUAAGGAGAAGACUGCCGGUCCGGGUCCCGUACGGAACG reads at most 0.5.
The result for GUUCCGUUGGCGUAAUGGUAACGCGUCUCCCUCCUAAGGAGAAGACUGCGAGUUCGGGUCCCGUACGGAACG reads 0.819; that for GUUCCGUUGGCGUAAUGGUAACGCGUCUCCCUCCUAAGGAGAAGACUGCAGGUUCGAGUCCCGUAAGGAACG, 0.516; that for GUUCCGUUGGCGUAAUGGUAACGCGUCUCCCUCCUAAGGAGAAGACUGCAGGUUCGAGUCCCGUAUGGAACG, 0.783.
Take GUUCCGUUGGCGUAAUGGUAACGCGUCUCCCUCCUAAGGAGAAGACUGCUGGUUCGAGUCCUGUACGGCACG: the yeast fitness was found to be 0.661.
In the case of GUUCCGUUGGCGUAAUGGUAACGCGUCUCCCUCCUAAGGAGAAGACUGCUGGUUCGAGUCACGUACGGAACG it was at most 0.5.
In the case of GUUCCGUUGGCGUAAUGGUAACGCGUCUCCCUCCUAAGGAGAAGACUGCCGGUUCGAUUCCCGUACGUGACG it was 0.508; in that of GUUCCGUUGGCGUAAUGGUAACGCGUCUCCCUCCUAAGGAGAAGACUGCCGGUUCGUGUCCCGUACGGAACG, 0.63; in that of GUUCCGUUGGCGUAAUGGUAACGCGUCUCCCUCCUAAGGAGAAGACUGCAGGUUCAAGUCCCGUACGGAACG, 1.04.
In the case of GUUCCGUUGGCGUAAUGGUAACGCGUCUCCCUCCUAAGGAGAAGACUGCAGGUUCCAGUCCCGUACGGAACG it was 0.635; in that of GUUCCGUUGGCGUAAUGGUAACGCGUCUCCCUCCUAAGGAGAAGACUGCAGGUUCAAGUCCGGUACGGAUCG, at most 0.5.
As for GUUCCGUUGGCGUAAUGGUAACGCGUCUCCCUCCUAAGGAGAAGACUGCAGGUUCGAGUCCCGUACGCAACG, the yeast fitness came out at 0.635.
In the case of GUUCCGUUGGCGUAAUGGUAACGCGUCUCCCUCCUAAGGAGAAGACUGCCGGUUCGAGUCGCGUACGGACCG it was at most 0.5.
For GUUCCGUUGGCGUAAUGGUAACGCGUCUCCCUCCUAAGGAGAAGACUGCCGGAUCGUGUCCCGUUCGGAACG, the yeast fitness is 0.57.
In the case of GUUCCGUUGGCGUAAUGGUAACGCGUCUCCCUCCUAAGGAGAAGACUGCCAGUUCGAGUCCUGUACGGAACG it was at most 0.5; in that of GUUCCGUUGGCGUAAUGGUAACGCGUCUCCCUCCUAAGGAGAAGACUGCAGUUUCGAGUCCCGUACCGAACG, at most 0.5.
The result for GUUCCGUUGGCGUAAUGGUAACGCGUCUCCCUCCUAAGGAGAAGACUGCGAGUUCGAGUCCCGUGCGGAACG reads 0.852; that for GUUCCGUUGGCGUAAUGGUAACGCGUCUCCCUCCUAAGGAGAAGACUGCGAGUUCGAGUCCCGUCCGGAACG, 0.75.
The result for GUUCCGUUGGCGUAAUGGUAACGCGUCUCCCUCCUAAGGAGAAGACUGCGAGUUCGAGUCCCGUUCGGAACG reads 0.66; that for GUUCCGUUGGCGUAAUGGUAACGCGUCUCCCUCCUAAGGAGAAGACUGCAGGUUCGAGUCCUGUACGGAACG, 1.
GUUCCGUUGGCGUAAUGGUAACGCGUCUCCCUCCUAAGGAGAAGACUGCAGGUUCGAGUCCGGUACGGAACG: the yeast fitness was found to be 1.03.
In the case of GUUCCGUUGGCGUAAUGGUAACGCGUCUCCCUCCUAAGGAGAAGACUGCCGGUUAGAGUACCGUACGGAACG, the yeast fitness is at most 0.5.
In the case of GUUCCGUUGGCGUAAUGGUAACGCGUCUCCCUCCUAAGGAGAAGACUGCUGGUUCGAGUCCCGUGCGGACCG it was 0.59.
In the case of GUUCCGUUGGCGUAAUGGUAACGCGUCUCCCUCCUAAGGAGAAGACUGCGAGUUCGCGUCCCGUAUGGAACG it was 0.59; in that of GUUCCGUUGGCGUAAUGGUAACGCGUCUCCCUCCUAAGGAGAAGACUGCAGGUUCGAGUCCAGUACGAAACG, at most 0.5; in that of GUUCCGUUGGCGUAAUGGUAACGCGUCUCCCUCCUAAGGAGAAGACUGCCGGCACGAGUCCCGUACGGAACG, at most 0.5.
Turning to GUUCCGUUGGCGUAAUGGUAACGCGUCUCCCUCCUAAGGAGAAGACUGCCGGUUCGAAUCCCGUAUGGAACG, the yeast fitness came to 0.538.
In the case of GUUCCGUUGGCGUAAUGGUAACGCGUCUCCCUCCUAAGGAGAAGACUGCCGGUUCGAGUCUUGUACGGUACG it was at most 0.5; in that of GUUCCGUUGGCGUAAUGGUAACGCGUCUCCCUCCUAAGGAGAAGACUGCAGGUUCAAGUCCCGUACGGCACG, 0.706.
In the case of GUUCCGUUGGCGUAAUGGUAACGCGUCUCCCUCCUAAGGAGAAGACUGCAGGCUCGAGUCCAGUACGGUACG it was 0.517.
As to GUUCCGUUGGCGUAAUGGUAACGCGUCUCCCUCCUAAGGAGAAGACUGCGAGUUCGAGUCCCGUACGGUACG, the yeast fitness was 0.738.
Consider GUUCCGUUGGCGUAAUGGUAACGCGUCUCCCUCCUAAGGAGAAGACUGCUGGUUCGAGGCCCGUACGGAACG, for which the yeast fitness was 0.796.
In the case of GUUCCGUUGGCGUAAUGGUAACGCGUCUCCCUCCUAAGGAGAAGACUGCCGCUUCGAGUCCCGUACGGAACG it was 0.562; in that of GUUCCGUUGGCGUAAUGGUAACGCGUCUCCCUCCUAAGGAGAAGACUGCCGGUUCGAGUCCCGUCCGGAACG, 0.602; in that of GUUCCGUUGGCGUAAUGGUAACGCGUCUCCCUCCUAAGGAGAAGACUGCCGGUUCGAGUCCCGUAUGGAACG, 0.596.
The result for GUUCCGUUGGCGUAAUGGUAACGCGUCUCCCUCCUAAGGAGAAGACUGCCGGUUCGAGUCCCGUAAGGAACG reads 0.657; that for GUUCCGUUGGCGUAAUGGUAACGCGUCUCCCUCCUAAGGAGAAGACUGCGAGUUCGCGCCCCGUACGGAACG, at most 0.5.
The result for GUUCCGUUGGCGUAAUGGUAACGCGUCUCCCUCCUAAGGAGAAGACUGCCCGUUCAAGUCCCGUACGGAACG reads 0.602.
GUUCCGUUGGCGUAAUGGUAACGCGUCUCCCUCCUAAGGAGAAGACUGCAGGUUCGAGUCCUAUACGGAACG: the yeast fitness is at most 0.5.
In the case of GUUCCGUUGGCGUAAUGGUAACGCGUCUCCCUCCUAAGGAGAAGACUGCAGGUUAGAGUCCCGUAAGGAACG it was 0.543; in that of GUUCCGUUGGCGUAAUGGUAACGCGUCUCCCUCCUAAGGAGAAGACUGCGAGUUCGGGUCCCGUGUGGAACG, at most 0.5; in that of GUUCCGUUGGCGUAAUGGUAACGCGUCUCCCUCCUAAGGAGAAGACUGCCGGUUCGAGUCCGGUACGGAACG, 0.965.
For GUUCCGUUGGCGUAAUGGUAACGCGUCUCCCUCCUAAGGAGAAGACUGCCGGUUCGAGUCCUGUACGGAACG, the yeast fitness was 0.963.
In the case of GUUCCGUUGGCGUAAUGGUAACGCGUCUCCCUCCUAAGGAGAAGACUGCUGGUUCGAGUCCCGUACAGAACG it was 0.821; in that of GUUCCGUUGGCGUAAUGGUAACGCGUCUCCCUCCUAAGGAGAAGACUGCAGGUUCGAGUCGCGUACGGAACG, 0.737; in that of GUUCCGUUGGCGUAAUGGUAACGCGUCUCCCUCCUAAGGAGAAGACUGCGAGUUCGAGUCCCGUACGGAACG, 0.917.
With GUUCCGUUGGCGUAAUGGUAACGCGUCUCCCUCCUAAGGAGAAGACUGCCGGUUCGAGUCCCGUACGGAGCG, the yeast fitness worked out at 0.681.
On to GUUCCGUUGGCGUAAUGGUAACGCGUCUCCCUCCUAAGGAGAAGACUGCCGGUUCGAGUCCCGUACGGAUCG, for which the yeast fitness turned out to be 0.875.
In the case of GUUCCGUUGGCGUAAUGGUAACGCGUCUCCCUCCUAAGGAGAAGACUGCAGGUUCGAGUCCCGUAUGGCACG it was 0.531.
As for GUUCCGUUGGCGUAAUGGUAACGCGUCUCCCUCCUAAGGAGAAGACUGCAGGUUAGAGUCCCGUACGGAACG, the yeast fitness is 0.702.
The result for GUUCCGUUGGCGUAAUGGUAACGCGUCUCCCUCCUAAGGAGAAGACUGCAGGUUCGAGUCCCGUACCGAACG reads 0.743; that for GUUCCGUUGGCGUAAUGGUAACGCGUCUCCCUCCUAAGGAGAAGACUGCAGGUUCGAGUCCCGUACAGAACG, 0.818; that for GUUCCGUUGGCGUAAUGGUAACGCGUCUCCCUCCUAAGGAGAAGACUGCAGGUUCGAGUCCCGUACGGAUCG, 0.805.
In the case of GUUCCGUUGGCGUAAUGGUAACGCGUCUCCCUCCUAAGGAGAAGACUGCAGGUUCGAGUCCAGUAGGGAACG it was at most 0.5.
In the case of GUUCCGUUGGCGUAAUGGUAACGCGUCUCCCUCCUAAGGAGAAGACUGCCGGUUCGAGCCCCGUACGGAACG it was 0.721.
GUUCCGUUGGCGUAAUGGUAACGCGUCUCCCUCCUAAGGAGAAGACUGCAGGUUCGAGCCCCGUACGGAACG: the yeast fitness came out at 0.863.
The result for GUUCCGUUGGCGUAAUGGUAACGCGUCUCCCUCCUAAGGAGAAGACUGCAGGUUCGAGGCCCGUACGGAACG reads 0.846; that for GUUCCGUUGGCGUAAUGGUAACGCGUCUCCCUCCUAAGGAGAAGACUGCAGAUUCGAGUCCCGUACGGAACG, 0.688; that for GUUCCGUUGGCGUAAUGGUAACGCGUCUCCCUCCUAAGGAGAAGACUGCAGGUUGGAGUCCAGUACGGAACG, 0.654.
GUUCCGUUGGCGUAAUGGUAACGCGUCUCCCUCCUAAGGAGAAGACUGCACGUUCGAGUCCCGUACGGAACG: the yeast fitness was found to be 0.585.
In the case of GUUCCGUUGGCGUAAUGGUAACGCGUCUCCCUCCUAAGGAGAAGACUGCAUGUUCGAGUCCCGUACGGAACG it was 0.664; in that of GUUCCGUUGGCGUAAUGGUAACGCGUCUCCCUCCUAAGGAGAAGACUGCAGGUUCGAGUGCCGGACGGAACG, 0.521.
In the case of GUUCCGUUGGCGUAAUGGUAACGCGUCUCCCUCCUAAGGAGAAGACUGCCGGCUUGAGUCCCGUACGGAACG it was 0.528.
The result for GUUCCGUUGGCGUAAUGGUAACGCGUCUCCCUCCUAAGGAGAAGACUGCCGGUUCGAGUCCCGUACGGAACG reads 0.844; that for GUUCCGUUGGCGUAAUGGUAACGCGUCUCCCUCCUAAGGAGAAGACUGCUGGUUCGAGUCCCGUACGGAACG, 0.961; that for GUUCCGUUGGCGUAAUGGUAACGCGUCUCCCUCCUAAGGAGAAGACUGCCAGUUUGAGUCCCGUACGGAACG, 0.549.
Regarding GUUCCGUUGGCGUAAUGGUAACGCGUCUCCCUCCUAAGGAGAAGACUGCCGGUCCGAGUCCGGUACGGAACG, the yeast fitness is 0.622.
In the case of GUUCCGUUGGCGUAAUGGUAACGCGUCUCCCUCCUAAGGAGAAGACUGCCGGUUCGAGUCCCAUACGGAACG it was 0.773; in that of GUUCCGUUGGCGUAAUGGUAACGCGUCUCCCUCCUAAGGAGAAGACUGCCGGUUCGAGUCCCGCACGGAACG, 0.967.
